Assay results: ChEMBL document CHEMBL4330152, “α-Carbonic anhydrases are strongly activated by spinaceamine derivatives” (Bioorg Med Chem, 2019)

Legend:
[1] = biological target: Carbonic anhydrase 1 (Homo sapiens) (UniProt P00915); test: Activation of human CA-1 incubated for 15 mins prior to testing by stopped flow CO2 hydrase assay
In short: (§1)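 Stopped-flow CO2 hydration at 25 °C, 10 mM Hepes pH 7.5 with 0.1 M NaClO4, phenol red 0.2 mM read at 557 nm over 10 s. CO2 1.7–17 mM. Activators (0.1 mM stocks in water) diluted in buffer down to 1 nM and preincubated 15 min with enzyme. Initial rates from ≥6 traces of first 5–10% of reaction, uncatalysed rate subtracted. Activation constants from competitive steady-state equation.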

[2] = biological target: Carbonic anhydrase 2 (Homo sapiens) (UniProt P00918); test: Activation of human CA-2 incubated for 15 mins prior to testing by stopped flow CO2 hydrase assay; in short: as §1
[3] = biological target: Carbonic anhydrase 7 (Homo sapiens) (UniProt P43166); test: Activation of human CA-7 incubated for 15 mins prior to testing by stopped flow CO2 hydrase assay
[4] = biological target: Carbonic anhydrase 4 (Homo sapiens) (UniProt P22748); test: Activation of human CA-4 incubated for 15 mins prior to testing by stopped flow CO2 hydrase assay; in short: as §1
Chain of Carbonic anhydrase 4 (Homo sapiens) (P22748 whole entry): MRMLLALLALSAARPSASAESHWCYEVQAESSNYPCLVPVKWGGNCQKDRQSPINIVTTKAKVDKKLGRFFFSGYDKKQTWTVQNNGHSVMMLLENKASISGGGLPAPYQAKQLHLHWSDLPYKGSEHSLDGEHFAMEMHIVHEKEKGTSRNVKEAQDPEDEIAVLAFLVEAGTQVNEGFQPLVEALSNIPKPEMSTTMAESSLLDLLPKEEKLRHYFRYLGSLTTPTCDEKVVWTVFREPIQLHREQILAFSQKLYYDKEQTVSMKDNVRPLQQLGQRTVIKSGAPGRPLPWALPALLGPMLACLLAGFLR

Chain of Carbonic anhydrase 1 (Homo sapiens) (P00915 2-261 limits assumed): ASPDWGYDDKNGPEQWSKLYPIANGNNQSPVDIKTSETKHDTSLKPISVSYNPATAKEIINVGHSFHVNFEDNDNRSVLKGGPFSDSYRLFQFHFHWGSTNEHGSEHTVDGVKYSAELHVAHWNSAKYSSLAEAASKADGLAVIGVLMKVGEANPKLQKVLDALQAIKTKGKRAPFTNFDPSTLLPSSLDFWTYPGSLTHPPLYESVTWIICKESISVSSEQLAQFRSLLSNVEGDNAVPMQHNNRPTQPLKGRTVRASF

Row | SMILES | KA [1] | KA [2] | KA [3] | KA [4]
1 | Clc1ccc(C2NCCc3[nH]cnc32)cc1 (stereo not drawn) | 17.6 µM | 8.49 µM | 0.84 µM | 50.1 µM
2 | Cc1ccc(C2NCCc3nc[nH]c32)cc1 (stereo not drawn) | 6.27 µM | 17.2 µM | 1.03 µM | 7.06 µM
3 | Brc1ccccc1C1NCCc2nc[nH]c21 (stereo not drawn) | 4.3 µM | 2.8 µM | 0.082 µM | 4.05 µM
4 | N#Cc1ccc(C2NCCc3nc[nH]c32)cc1 (stereo not drawn) | 4.89 µM | 7.25 µM | 4.26 µM | 5.8 µM
5 | Oc1ccccc1C1NCCc2nc[nH]c21 (stereo not drawn) | 2.52 µM | 1.62 µM | 0.11 µM | 3.59 µM
6 | CN(C)c1ccc(C2NCCc3nc[nH]c32)cc1 (stereo not drawn) | 3.45 µM | 7.44 µM | 0.59 µM | 3.14 µM
7 | c1coc(C2NCCc3nc[nH]c32)c1 (stereo not drawn) | 21.5 µM | 5.12 µM | 0.095 µM | 2.4 µM
8 | NCCc1c[nH]cn1 |  |  | 37.6 µM | 4.03 µM
9 | COc1ccc(C2NCCc3nc[nH]c32)cc1OC (stereo not drawn) | 3.76 µM | 0.71 µM | 0.26 µM | 6.17 µM
10 | COc1ccc(C2NCCc3[nH]cnc32)cc1 (stereo not drawn) | 6.01 µM | 7.31 µM | 0.73 µM | 6.37 µM
11 | COc1cc(C2NCCc3nc[nH]c32)cc(OC)c1OC (stereo not drawn) | 9.28 µM | 3.26 µM | 0.093 µM | 2.84 µM
12 | Fc1cc(F)c(F)c(C2NCCc3nc[nH]c32)c1F (stereo not drawn) | 9.92 µM | 0.6 µM | 0.11 µM | 0.52 µM
13 | Oc1ccc(Br)cc1C1NCCc2nc[nH]c21 (stereo not drawn) | 4.9 µM | 1.03 µM | 0.12 µM | 10.9 µM
14 | c1ccc(C2NCCc3[nH]cnc32)cc1 (stereo not drawn) | 8.12 µM | 16.3 µM | 2.69 µM | 63.8 µM
15 | Cc1ccc(Br)cc1C1NCCc2nc[nH]c21 (stereo not drawn) | 12.7 µM | 15.5 µM | 0.38 µM | 4.42 µM
